These results are taken from ChEMBL document CHEMBL3739335, “Phosphonooxymethyl Prodrug of Triptolide: Synthesis, Physicochemical Characterization, and Efficacy in Human Colon Adenocarcinoma and Ovarian Cancer Xenografts” (J Med Chem, 2015).

Series [1] is described as follows: Chemical stability of the compound in buffer assessed as compound remaining at pH 4 after 1 hr by HPLC analysis. It is filed as physicochemical. Conditions: read-out: Stability.
Series [2] has as its target T1, Alkaline phosphatase, tissue-nonspecific isozyme (Bos taurus, UniProt P09487).
T1 sequence (P09487 whole entry): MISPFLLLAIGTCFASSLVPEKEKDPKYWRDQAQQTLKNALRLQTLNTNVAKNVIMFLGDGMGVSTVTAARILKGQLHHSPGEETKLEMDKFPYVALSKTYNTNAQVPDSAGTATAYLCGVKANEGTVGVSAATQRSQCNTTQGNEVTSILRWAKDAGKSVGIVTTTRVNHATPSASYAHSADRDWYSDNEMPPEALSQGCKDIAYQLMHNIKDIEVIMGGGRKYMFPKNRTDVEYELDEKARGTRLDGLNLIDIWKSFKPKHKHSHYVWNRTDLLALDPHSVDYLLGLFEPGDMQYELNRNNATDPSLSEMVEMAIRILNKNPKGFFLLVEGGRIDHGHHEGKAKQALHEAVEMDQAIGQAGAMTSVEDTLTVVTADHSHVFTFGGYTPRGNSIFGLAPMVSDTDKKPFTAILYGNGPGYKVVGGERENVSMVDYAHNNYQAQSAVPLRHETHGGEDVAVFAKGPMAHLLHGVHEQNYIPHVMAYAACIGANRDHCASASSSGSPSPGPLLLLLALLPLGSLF
Nature of the series: Prodrug conversion in glycine buffer assessed as bovine intestinal mucosal alkaline phosphatase-mediated triptolide and formaldehyde formation at pH 9.8. The note with it: cattle, isolated protein. It is filed as ADME.

Series [3] can be described thus: Chemical stability of the compound in buffer assessed as compound remaining at pH 9 after 1 hr by HPLC analysis. Format: physicochemical. Conditions: read-out: Stability.
Series [4] can be described thus: Stability of the compound in simulated gastric fluid assessed as compound remaining after 24 hrs by HPLC analysis.
For series [5], the system named is Mus musculus. As to the kind of experiment: Toxicity in athymic nude mouse xenografted with human A2780 cells assessed as mortality at 0.6 to 0.9 mg/kg, po administered for 30 days. It is filed as organism-based. The note with it: in vivo, 720 h. Summed up: (§1)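 Female athymic nude mice, 7–9 weeks old, received 2.5 × 10^6 A2780 cells subcutaneously in the flank in 50% Matrigel/RPMI 1640. Mice were randomized at a mean tumor volume of 188 mm3, 10 per group. Daily oral gavage in USP saline (0.2 mL) for 30 days, dosed on group-mean body weight. Clinical signs, survival and body weights were recorded.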

The nature of series [6]: Stability of the compound in simulated intestinal fluid assessed as compound remaining at pH 7.5 after 24 hrs by HPLC analysis. It is filed as ADME. The note with it: read-out: Stability. Summed up: (§2)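 Drug incubated in simulated gastric fluid or simulated intestinal fluid and sampled at 0, 1, 2, 4, 8 and 24 h. Percent remaining was measured by reversed-phase C18 HPLC with photodiode-array detection, using a 20-min gradient of 10–70% acetonitrile against 10 mM sodium phosphate buffer at pH 7.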

Series [7] relates to Mus musculus. As to the kind of experiment: Toxicity in athymic nude mouse xenografted with human HT-29 cells assessed as mortality at 0.9 mg/kg, ip administered for 4 weeks. Conditions: in vivo, 672 h. Format: organism-based. Summed up: (§3)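 Female athymic nude mice, 7–9 weeks old, received 1.74 × 10^6 HT-29 cells subcutaneously in the right flank in 50% Matrigel/McCoy's 5A. Randomized at 110 mm3, 10 per group. Intraperitoneal dosing in USP saline (0.2 mL) over a 28-day period on the stated schedule. Body weights were taken twice weekly; clinical signs and survival were recorded.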
(Xenograft models place foreign cells or tissue in a host animal.)

Series [8] deals with Mus musculus. As to the kind of experiment: Toxicity in athymic nude mouse xenografted with human A2780 cells assessed as dehydration at 1.2 mg/kg, po administered for 30 days. Conditions: in vivo, 720 h. It is filed as organism-based. Summed up: as §1
Series [9] is described as follows: Second dissociation constant, pKa2 of the compound by 31P NMR analysis. In short, it runs like this: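 pKa2 derived from the pH dependence of the observed 31P NMR chemical shift across solutions of varying pH, by sigmoidal fit (titration-type curve); at 25 °C.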
A short description of series [10]: Chemical stability of the compound in buffer assessed as compound remaining at pH 9 after 24 hrs by HPLC analysis. Conditions: read-out: Stability. It is filed as physicochemical.
The subject of series [11] is Mus musculus. Nature of the series: Toxicity in athymic nude mouse xenografted with human A2780 cells assessed as anorexia at 1.2 mg/kg, po administered for 30 days. It is filed as organism-based. The note with it: in vivo, 720 h. In short, it runs like this: as §1
The subject of series [12] is Mus musculus. Nature of the series: Toxicity in athymic nude mouse xenografted with human HT-29 cells assessed as necrosis at 0.9 mg/kg, ip administered 14 days measured post last dose. It is filed as organism-based. Conditions: in vivo, 336 h. In short, it runs like this: as §3
Series [13] in a line: Stability of the compound in simulated intestinal fluid assessed as compound remaining at pH 7.5 after 2 hrs by HPLC analysis. It is filed as ADME. Conditions: read-out: Stability. Summed up: as §2

Regarding `CC(C)[C@]12O[C@H]1[C@@H]1O[C@]13[C@]1(O[C@H]1C[C@H]1C4=C(CC[C@@]13C)C(=O)OC4)[C@@H]2OCOP(=O)([O-])[O-].[Na+].[Na+]` [MINNELIDE], the remaining at 1 h in series [1] and in [3] was 100% throughout. Also, the Drug metabolism entry in series [2] is on record as “metabolite_detected”. Further, the figures for the remaining at 24 h in [4], in series [6] and in [10] were 0%, 99% and 100%, respectively. Moreover, the Activity entry in series [5], in [7], in [8], in series [11] and in series [12] was “Toxic” throughout. The compound further showed a pKa in series [9] of 6.61. Further, in series [13], the remaining at 2 h is 100%.
